GSTO1 inh – GSTO1 inhibition, counter-screen for RBBP9 inhibitors. 300,000 compounds, 1.1% hits. inhibition, % at 5.96 µM. P78417. AID 1974. recombinant GSTO1, activity-based probe fluorescence polarization;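 active = inhibition above the campaign mean inhibition plus 3 SD, cut at about 35% in these data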
UBC9 SUMO inh – SUMOylation inhibition | P63279 | HTRF SUMOylation assay, SAE1/SAE2 + UBC9, in vitro | inhibition, % at 35 µM | 290,000 compounds, 0.36% hits; in the data active = inhibition above about 50%, passing the limit was not always enough; inconclusive = no clear call, values can overlap the other calls
PAD4 inh – blocks human protein arginine deiminase 4. Q9UM07. recombinant PAD4, RCA probe fluorescence polarization. inhibition, % at 6.36 µM. 330,000 compounds, 0.41% hits. AID 485272;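 active = percent inhibition above a cutoff equal to the mean of all tested compounds plus 3 SD, cut at about 15% in these data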
Target sequence (Q9UM07 whole entry, looked up): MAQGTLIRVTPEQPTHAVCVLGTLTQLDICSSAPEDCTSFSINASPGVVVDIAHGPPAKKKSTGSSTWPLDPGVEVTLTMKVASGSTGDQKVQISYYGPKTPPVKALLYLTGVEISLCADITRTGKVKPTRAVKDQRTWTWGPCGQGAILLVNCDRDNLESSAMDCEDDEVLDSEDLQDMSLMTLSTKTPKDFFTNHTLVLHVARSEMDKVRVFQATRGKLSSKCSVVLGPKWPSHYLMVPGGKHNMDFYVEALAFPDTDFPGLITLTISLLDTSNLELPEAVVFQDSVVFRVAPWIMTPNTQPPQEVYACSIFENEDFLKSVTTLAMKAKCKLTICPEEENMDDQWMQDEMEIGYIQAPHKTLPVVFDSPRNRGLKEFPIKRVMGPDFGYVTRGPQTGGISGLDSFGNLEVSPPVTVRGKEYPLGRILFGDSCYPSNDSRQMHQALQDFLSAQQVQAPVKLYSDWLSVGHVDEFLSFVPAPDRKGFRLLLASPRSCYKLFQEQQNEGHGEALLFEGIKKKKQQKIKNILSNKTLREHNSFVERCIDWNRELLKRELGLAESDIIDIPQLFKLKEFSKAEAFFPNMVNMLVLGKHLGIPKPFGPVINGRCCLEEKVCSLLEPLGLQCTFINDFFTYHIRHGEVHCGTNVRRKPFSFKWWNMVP
Apaf-1 inh – blocks human Apaf-1 apoptosome activity | inhibition, % at 20 µM | reconstituted apoptosome caspase-3 activity, DEVD-Rh110 fluorescence | 330,000 compounds, 0.71% hits; active = inhibition of at least 40% at 20 µM
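System: reconstituted apoptosome with Apaf-1, cytochrome c, caspase-9, procaspase-3, dATP; Signal: Rh110 fluorescence intensity; Schedule: 30 min compound preincubation, 50 min activation, room temperature; Reagent: cytochrome c trigger plus (Z-DEVD)2-Rh110 caspase-3 substrate.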
UBC13 polyUb – human UBC13 polyubiquitination inhibition | 330,000 compounds, 0.47% hits | inhibition, % at 20 µM | P61088 | UBC13 polyubiquitin chain formation, TR-FRET; in the data active = inhibition above about 45%, passing the limit was not always enough; inconclusive = no clear call, values can overlap the other calls
Target sequence (P61088 whole entry, looked up): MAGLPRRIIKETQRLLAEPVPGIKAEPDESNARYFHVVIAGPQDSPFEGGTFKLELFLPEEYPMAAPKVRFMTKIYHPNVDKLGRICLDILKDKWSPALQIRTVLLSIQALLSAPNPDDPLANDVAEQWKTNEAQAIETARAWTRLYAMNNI
Rin1-Abl PPI inh – human Rin1-Abl interaction inhibition. P00519+Q13671. TR-FRET Rin1/Abl binding, biochemical. inhibition, % at 7.35 µM. 360,000 compounds, 0.4% hits. AID 588664; in the data active = inhibition above about 5%, passing the limit was not always enough
PAD4 confirm – confirmation of human PAD4 inhibitors; recombinant PAD4, RCA probe fluorescence polarization; 1,200 compounds, 28% hits; inhibition, % at 6.36 µM; shares compounds with PAD4 inh;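 active = mean inhibition across replicates above the hit cutoff set by the earlier primary screen, cut at about 15% in these data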;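 also: inhibitors block active-site labeling by the probe so polarization falls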
Casp3 UBC13 ctr – caspase-3 inhibition (UBC13 counter-screen). Recombinant caspase-3, Caspase-Glo 3/7 luminescence, 60 min. AID 488856. shares compounds with UBC13 polyUb. inhibition, % at 20 µM. 1,400 compounds, 4% hits;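 active = mean inhibition across replicates above about 26%, limit read from the data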
UBC13 conf – confirmation of human UBC13 polyubiquitin inhibitors; shares compounds with UBC13 polyUb; UBC13 polyubiquitination, TR-FRET, biochemical; inhibition, % at 10 µM; 1,400 compounds, 68% hits; in the data active = inhibition above about 45%; inconclusive = no clear call, values can overlap the other calls
Apaf-1 inh conf – Apaf-1 inhibition, single-dose confirmed | inhibition, % at 20 µM | shares compounds with Apaf-1 inh | reconstituted apoptosome, caspase-3 DEVD-Rh110 fluorescence | 1,800 compounds, 25% hits | AID 504614;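 active = mean inhibition of at least 40% at 20 µM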
Rh110 quench – interferes with Rh110 fluorescence, flagging false Apaf-1 inhibitors; shares compounds with Apaf-1 inh; Rh110 fluorescence interference, quenched caspase reaction; activation (fluorescence interference), % at 20 µM; 1,800 tested, under 10 active; AID 504615;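 active = signal rise of 40% or more at 20 µM, treated as a fluorescence artifact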
Fluor interf inh – Apaf-1 inhibitor counter-screen fluorescence artifact | 460 tested, under 10 active | fluorescence interference counterscreen, Apaf-1 assay format | shares compounds with Apaf-1 inh | IC50, µM
Rin1-Abl confirm – confirmation of inhibitors of human Rin1-Abl interaction; shares compounds with Rin1-Abl PPI inh; TR-FRET Rin1-Abl binding, purified proteins; inhibition, % at 7.35 µM; 1,300 compounds, 49% hits; in the data active = inhibition above about 6.5%
GFP quencher – quenches GFP fluorescence, counter-screen for Rin1-Abl inhibitors; inhibition, % at 6.75 µM; 1,300 compounds, 8.5% hits; shares compounds with Rin1-Abl PPI inh; AID 602125; inhibitors/quenchers counterscreen; in the data active = inhibition above about 6.5%;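 also: ABL1-eGFP fusion protein alone without its partner RIN1-SBP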
GFP quench dose – quenches GFP in dose response, Rin1-Abl counter-screen | AID 602182 | GFP fluorescence interference/quenching counterscreen | 230 tested, under 10 active | shares compounds with Rin1-Abl PPI inh | IC50, µM;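 also: ABL1-eGFP fusion protein alone without its RIN1 binding partner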
Large screens that a line does not name were inactive (follow-up assays come after a bar, where shown). Rows were chosen to be rich in hits. Some 2.2% of all compounds tested hit in one or more screens of this group. Unless noted, no rule for the calls is given here.

NC1=NC[C@H](CC2CCCCC2)N1CCc1cc(C(F)(F)F)cc(C(F)(F)F)c1	Apaf-1 inh 74, UBC13 polyUb 97 | Casp3 UBC13 ctr inactive | UBC13 conf 98 | Apaf-1 inh conf 50 | Rh110 quench inactive | Fluor interf inh inactive
CCOC(=O)c1sc2nc3c(SCC(=O)O)cc(C(=O)c4cc(F)ccc4O)cn3c(=O)c2c1C	none (no result: Apaf-1 inh, UBC13 polyUb)
O=C(NCCCO)C(=O)NCC1OCCCN1S(=O)(=O)c1cccs1 (configuration not stated)	none
O=C(CCc1c[nH]c2ccccc12)N1CCN(S(=O)(=O)c2ccc([N+](=O)[O-])cc2)CC1	none (no result: GSTO1 inh, UBC9 SUMO inh, PAD4 inh, Apaf-1 inh, UBC13 polyUb)
Cc1cc(C(C)(C)CC(C)(C)C)ccc1OCCOCC[N+](C)(C)Cc1ccccc1	Apaf-1 inh 86, UBC13 polyUb 100 (no result: UBC9 SUMO inh) | Casp3 UBC13 ctr inactive | UBC13 conf 105 | Apaf-1 inh conf 59 | Rh110 quench inactive | Fluor interf inh inactive
CCCCCc1cc(=O)oc2c(C(CCN3CCCC3)c3cc(OC)c(OC)c(OC)c3)c(OC)cc(OC)c12 (configuration not stated)	Apaf-1 inh 50, UBC13 polyUb 80 | Casp3 UBC13 ctr inactive | UBC13 conf 73 | Apaf-1 inh conf inactive | Rh110 quench inactive
O=C(CN1CCC(NC(=O)C2CCCCC2)CC1)Nc1ccccc1	none (no result: GSTO1 inh, UBC9 SUMO inh, PAD4 inh, Apaf-1 inh, UBC13 polyUb)
Cc1cc2c(=O)n(C)c(SCC(=O)Nc3ccc(F)cc3)nc2s1	none (no result: GSTO1 inh, UBC9 SUMO inh, PAD4 inh, Apaf-1 inh, UBC13 polyUb)
N#Cc1nc(-c2cccc3ccccc23)oc1NCCN1CCCCC1	UBC13 polyUb 71 | Casp3 UBC13 ctr inactive | UBC13 conf 91
FC(F)(F)c1cc(CCN2CCNC[C@@H]2CC2CCCCC2)cc(C(F)(F)F)c1	Apaf-1 inh 79, UBC13 polyUb 87 (no result: GSTO1 inh, UBC9 SUMO inh) | Casp3 UBC13 ctr inactive | UBC13 conf 97 | Apaf-1 inh conf 41 | Rh110 quench inactive | Fluor interf inh inactive
O=C1Nc2cc(C(=O)NCCCN3CCOCC3)ccc2S/C1=C/c1cccc(Cl)c1	UBC13 polyUb 57 | Casp3 UBC13 ctr inactive | UBC13 conf 72
COc1ccccc1NC(=O)COc1cccnc1[N+](=O)[O-]	UBC13 polyUb 46 (no result: GSTO1 inh, UBC9 SUMO inh) | Casp3 UBC13 ctr inactive | UBC13 conf inactive
CCC(C)[C@H]1CNCCN1CCc1cc(C(F)(F)F)cc(C(F)(F)F)c1 (some centres not stated)	UBC13 polyUb 60 (no result: UBC9 SUMO inh) | Casp3 UBC13 ctr inactive | UBC13 conf inactive
Cc1cccc(C)c1NC(=O)CNC(=O)c1ccc(COc2ccccc2)o1	none (no result: GSTO1 inh, UBC9 SUMO inh)
O=C(NC1(O)C(=O)c2ccccc2C1=O)c1c(Cl)cccc1Cl	GSTO1 inh 79.4, UBC9 SUMO inh 95.0, PAD4 inh 24.4, Apaf-1 inh 96.1, Rin1-Abl PPI inh 13.8 | PAD4 confirm 36.9 | Apaf-1 inh conf 97.4 | Rh110 quench inactive | Fluor interf inh inactive | Rin1-Abl confirm 27.5 | GFP quencher inactive | GFP quench dose inactive
O=C(O)c1cc(=S)nc[nH]1	none (no result: GSTO1 inh, UBC9 SUMO inh, PAD4 inh, Apaf-1 inh, UBC13 polyUb)
COc1cccc(OC)c1OC(=O)c1ccccc1	none (no result: GSTO1 inh, UBC9 SUMO inh, PAD4 inh, Apaf-1 inh, UBC13 polyUb)
CCCCCc1cc(=O)oc2c(C(CCN(CC)CC)c3ccc(OC)cc3)c(OC)cc(OC)c12 (configuration not stated)	Apaf-1 inh 61, UBC13 polyUb 83 | Casp3 UBC13 ctr inactive | UBC13 conf 76 | Apaf-1 inh conf inactive | Rh110 quench inactive
Cc1ccccc1NC(=O)CN1C(=O)S/C(=C\c2cccn2-c2cccc(C(=O)O)c2)C1=O	none
CC1(C(=O)NS(=O)(=O)c2ccccc2)CCN1C(=O)COc1ccc(Cl)cc1 (configuration not stated)	none (no result: GSTO1 inh, UBC9 SUMO inh, PAD4 inh, Apaf-1 inh, UBC13 polyUb)
CN(Cc1ccc(Cl)c(Cl)c1)C(=O)c1cccc(S(=O)(=O)N2CCN(Cc3ccccc3)CC2)c1	Apaf-1 inh 72, UBC13 polyUb 86 (no result: GSTO1 inh, UBC9 SUMO inh) | Casp3 UBC13 ctr inactive | UBC13 conf 104 | Apaf-1 inh conf 49 | Rh110 quench inactive | Fluor interf inh inactive
COc1ccc(-c2cc(C(=O)NCCCN3CCCC3=O)c3ccccc3n2)cc1	UBC13 polyUb 46.7 (no result: UBC9 SUMO inh) | Casp3 UBC13 ctr inactive | UBC13 conf 54.0
CCC1CN(C(=O)N2CCC(C(=O)NCCc3ccccc3)CC2)c2ccccc2O1 (configuration not stated)	none
Cc1ccc(Cc2c(-c3cccc(Cl)c3)nc3ccc(Br)cn23)cc1	none (no result: GSTO1 inh, UBC9 SUMO inh, PAD4 inh, Apaf-1 inh, UBC13 polyUb)
COc1cc(/C=C2\C(=O)N(CCC#N)N=C2C)c(Br)cc1OC(C)C	GSTO1 inh 36.0, PAD4 inh 70.5, Apaf-1 inh 78.5 | PAD4 confirm inactive | Apaf-1 inh conf inactive | Rh110 quench inactive
CC/C(=C(\c1ccccc1)c1ccc(OCCN(C)C)cc1)c1ccccc1	Apaf-1 inh 72, UBC13 polyUb 78 (no result: UBC9 SUMO inh) | Casp3 UBC13 ctr inactive | UBC13 conf 65 | Apaf-1 inh conf inactive | Rh110 quench inactive
C[C@@H]1CN([C@H](C)CO)C(=O)CCCn2cc(nn2)CO[C@H]1CN(C)S(=O)(=O)c1ccccc1F	none (no result: GSTO1 inh, UBC9 SUMO inh, PAD4 inh, Apaf-1 inh, UBC13 polyUb)
CCN(CC)CCOc1ccc(/C(=C(/Cl)c2ccccc2)c2ccccc2)cc1	Apaf-1 inh 65, UBC13 polyUb 73 | Casp3 UBC13 ctr inactive | UBC13 conf 56 | Apaf-1 inh conf inactive | Rh110 quench inactive
CCOc1ccccc1NC(=O)C(OC(=O)c1ccc(O)cc1)c1ccccc1 (configuration not stated)	UBC13 polyUb 78 | Casp3 UBC13 ctr inactive | UBC13 conf 89
COc1ccccc1OCCNC(=O)c1cccc(S(=O)(=O)N2CCN(Cc3ccccc3)CC2)c1	Apaf-1 inh 67, UBC13 polyUb 70 (no result: GSTO1 inh, UBC9 SUMO inh) | Casp3 UBC13 ctr inactive | UBC13 conf 56 | Apaf-1 inh conf 49 | Rh110 quench inactive | Fluor interf inh inactive
CC(=O)Nc1cccc(NC(=O)CSc2ncc(C(=O)Nc3ccccc3)c(=O)n2C)c1	UBC13 polyUb 82 (no result: UBC9 SUMO inh) | Casp3 UBC13 ctr 95 | UBC13 conf 86
CC=C1OC(n2cnc3c(N)ncnc32)C(O)C1O (configuration not stated)	none (no result: GSTO1 inh, UBC9 SUMO inh, PAD4 inh, Apaf-1 inh, UBC13 polyUb)
O=C(NCCN1CCOCC1)c1cccc(S(=O)(=O)N(Cc2ccccc2)c2ccccc2)c1	none (no result: UBC9 SUMO inh)
O=C(c1[nH]c(C(F)(F)F)nc1-c1ccccc1)N1CCN(c2c(Cl)cncc2Cl)CC1	none (no result: GSTO1 inh, UBC9 SUMO inh, PAD4 inh, Apaf-1 inh, UBC13 polyUb)
Cc1ccc(-c2nc(CN3CCCC(C(=O)N4CCOCC4)C3)c(C)o2)cc1 (configuration not stated)	none
Cc1cccc2c1-c1sc(C(=O)NCCCN3CCCC(C)C3)cc1CO2 (configuration not stated)	UBC13 polyUb 66.6 | Casp3 UBC13 ctr inactive | UBC13 conf 96.9

Compound activity (PubChem BioAssay)
